Runt-CBFb FRET = inhibitors of human RUNX1 Runt domain binding to CBFb; Q01196+Q13951; Cerulean-Runt/Venus-CBFb FRET ratio 530/480, 1 h; inhibition, % at 20 µM; 0.46% of 220,000 active; AID 1496;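 active = inhibition over about 50% at 20 µM in the single-dose screen, limit read from the data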;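 note: 0% = DMSO wells and 100% = excess unlabeled CBFb competitor control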
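Measured by: fluorescence energy transfer, 422 nm excitation, 530/480 nm emission; test system: Cerulean-tagged RUNX1 Runt domain (FRET donor) fusion protein; buffer or medium: Tris pH 7.5 buffer with BSA; compound: one dose, 20 µM compound, 1% DMSO; times: two 1 h room-temperature incubations shielded from light; benchmarks: unlabeled CBFb 5 µM, positive control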
Tb hexokinase = T. brucei hexokinase 1 inhibition; recombinant TbHK1, G6PDH-coupled NADH A340; inhibition, % at 10 µM; 0.11% of 220,000 active;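 active = inhibition of 50% or more in the single-dose primary screen; inactive = inhibition below 50%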
Runt-SMMHC FRET = blocks binding of human RUNX1 Runt domain to CBFb-SMMHC; Q01196+Q13951; Cerulean-Runt/Venus-CBFb-SMMHC FRET ratio 530/480, 1 h; inhibition, % at 20 µM; 0.74% of 220,000 active; AID 1434;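 active = mean inhibition across duplicate retests at 20 µM reaching about 50%, limit read from the data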;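 note: 0% = DMSO wells and 100% = wells with excess untagged CBFb-SMMHC; inhibitors lower the FRET ratio by blocking Runt binding to CBFb-SMMHC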
p97 inhibitor = human p97 ATPase inhibition. P55072. recombinant p97 ATPase, Kinase-Glo ATP luminescence, 3 h. inhibition, % at 8 µM. 0.42% of 220,000 active; in the data active = inhibition above about 15%;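 note: 0% = DMSO vehicle and 100% = wells lacking enzyme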
Target sequence (P55072 whole entry, looked up): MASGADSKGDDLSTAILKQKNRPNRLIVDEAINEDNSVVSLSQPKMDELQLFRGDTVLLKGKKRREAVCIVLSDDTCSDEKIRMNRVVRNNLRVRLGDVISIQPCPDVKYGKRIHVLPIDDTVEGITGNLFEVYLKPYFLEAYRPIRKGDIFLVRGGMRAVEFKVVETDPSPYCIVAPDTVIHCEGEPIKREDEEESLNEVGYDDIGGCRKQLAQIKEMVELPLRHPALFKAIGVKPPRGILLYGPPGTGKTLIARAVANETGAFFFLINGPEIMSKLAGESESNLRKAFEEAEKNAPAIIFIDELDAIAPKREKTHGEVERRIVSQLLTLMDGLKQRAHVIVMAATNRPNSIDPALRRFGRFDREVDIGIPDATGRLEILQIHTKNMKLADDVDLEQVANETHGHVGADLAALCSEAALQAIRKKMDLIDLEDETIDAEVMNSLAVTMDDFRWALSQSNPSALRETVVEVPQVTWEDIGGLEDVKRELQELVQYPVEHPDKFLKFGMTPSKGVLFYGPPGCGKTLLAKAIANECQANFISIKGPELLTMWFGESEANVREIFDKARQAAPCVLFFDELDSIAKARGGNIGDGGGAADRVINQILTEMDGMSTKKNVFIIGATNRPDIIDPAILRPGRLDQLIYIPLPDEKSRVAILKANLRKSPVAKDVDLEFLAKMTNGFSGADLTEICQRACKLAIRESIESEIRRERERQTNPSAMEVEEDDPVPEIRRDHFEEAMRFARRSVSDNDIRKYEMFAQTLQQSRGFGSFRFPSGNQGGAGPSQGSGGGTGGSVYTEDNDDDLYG
RanGTP-Impb inh = inhibitors of RanGTP-importin-beta interaction, primary screen, biochemical, FRET, CFP-Ran, YFP-importin-beta, homogeneous; inhibition, % (no concentration beside the values); AID 2216; 1.1% of 300,000 active; cell-free CFP-Ran/YFP-importin-beta FRET ratio;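 active = more than half of the replicate wells show a fall in the fluorescence ratio signal beyond about 16%, limit read from the data, passing the limit was not always enough; inconclusive = exactly half of the replicate wells pass the set limit; inactive = fewer than half of replicates pass the limit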;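 note: 0% = DMSO wells and 100% = Ran loaded with GDP instead of GTP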
Hck-Nef inh = blocks Nef-activated human Hck kinase | P08631 | Recombinant Hck-YEEI plus Nef, Z-Lyte FRET kinase assay | inhibition, % at 20 µM | 0.68% of 220,000 active | AID 463187;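 active = Hck-Nef kinase inhibition above about 50%, limit read from the data; inactive = inhibition below that limit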;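 note: 0% = DMSO with Hck plus Nef and 100% = Hck alone without Nef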
Hck Nef conf = confirmation of Hck-Nef kinase inhibitors; calls only at 10 µM; Recombinant Hck-YEEI:Nef, Z-Lyte FRET kinase assay; AID 463188; 28% of 1,300 active; shares compounds with Hck-Nef inh;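 active = average inhibition of at least 50%, with Z-scores no higher than 3 in both the phospho-tyrosine peptide and fluorescence counterscreens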
Numbers without * were called inactive; i = inactive; ? = inconclusive; . = not tested or not shown; + = active, no number. Compounds with a hit are over-represented: about 2.1% of the library has one in this group of screens.

SMILES	Runt-CBFb FRET	Tb hexokinase	Runt-SMMHC FRET	p97 inhibitor	RanGTP-Impb inh	Hck-Nef inh	Hck Nef conf
O=c1ccc2[n+]([O-])c3ccc(O)cc3oc-2c1	7	8	9	-5	?	51*	i
NC(=O)c1nn(-c2ccc(Oc3ccccc3)cc2)c(=O)cc1O	-1	1	14	8	-3	82*	+
COc1ccc(S(=O)(=O)C(C#N)c2nc3ccccc3nc2N2CCCC(C)C2)cc1 (stereo unspecified)	6	-4	0	1	13	10	.
O=C1Cc2cc(CCN3CCN(c4nsc5ccccc45)CC3)c(Cl)cc2N1	5	.	-1	8	.	.	.
CC(C)Cn1c2nc3ccccc3nc2c2c(=O)n(CCN3CCOCC3)cnc21	8	-27	11	-6	6	3	.
Cc1c(O)c2cccnc2[nH]c1=O	-1	22	4	4	1	1	.
O=c1c2ccccc2c(C=NCCc2ccccc2)c(O)n1Cc1ccccc1	1	-6	0	0	?	-12	.
Cc1ccc(CNC(=O)c2ccc3c(=O)[nH]c4c(C(=O)NCC5CCCO5)sc(=S)n4c3c2)cc1 (stereo unspecified)	.	-8	-26	2	3	57*	.
Cc1ccc2nc(NC(=O)c3cccc(-c4cc5ccccc5oc4=O)c3)sc2c1	-7	-1	-2	-5	-2	63*	i
Nc1c(C(=O)NC2CC2)sc2nc3c(c(-c4ccco4)c12)CC/C3=C/c1ccco1	27	-10	-19	28*	.	85*	i
CCN(CC)c1ccc2cc(C(=O)NNC(=O)c3ccc(S(=O)(=O)N4CCCCC4)cc3)c(=O)oc2c1	66*	9	63*	4	119*	1	.
CC(=O)OCC1=C(C(=O)O)N2C(=O)C(NC(=O)c3ccc(COc4ccc(Cl)cc4)o3)C2SC1 (stereo unspecified)	7	10	-2	7	-1	64*	i
COc1cccc(=O)c2c(C)n(CC(=O)c3ccccc3)c(C)c12	-4	-6	-35	8	1	53*	i
Cc1ccc(-c2nn3c(C)nnc3s2)cc1NC(=O)c1ccc(-c2ccc(Cl)cc2Cl)o1	0	-19	-9	-5	.	50*	+
COC(=O)c1cc(CN2CCN(c3ccccc3C)CC2)ccc1O	-2	-10	2	-6	2	2	.
CCCn1c(N)c(N2CCCCC2)c(=O)n(CC(=O)Nc2ccccc2)c1=O	0	-2	4	-5	-2	0	.
c1ccc(-c2oc3ncnc(NCCCN4CCOCC4)c3c2-c2ccccc2)cc1	1	-19	0	-6	6	61*	+
COC(=O)c1c(NC(=O)C(C)(C)C)sc2c1CCN(Cc1ccccc1)C2	.	.	.	.	32*	.	.
CC(C)(C)c1ccc(/C=C2\Oc3cc(O)ccc3C2=O)cc1	.	.	.	.	3	.	.
CCOC(=O)c1c(NC(=S)Nc2ccccc2)sc2c1CC(C)(C)SC2	8	-17	7	1	1	2	.
Cc1c(Cl)cccc1NS(=O)(=O)c1ccc2c(c1)C1C=CCC1C(c1ccc(C(=O)O)cc1)N2 (stereo unspecified)	-21	52*	-131	36*	.	63*	+
CCOc1cc(/C=N/N=C2/NC(=O)C(CC(=O)O)S2)ccc1OCc1ccc(Cl)cc1Cl (stereo unspecified)	5	-31	-16	3	1	54*	i
CN1CCN(c2ccccc2NC(=O)c2cccc(OCc3ccccc3)c2)CC1	-1	3	0	-2	-2	-2	.
Cc1ccc(S(=O)(=O)C(C#N)c2nc3ccccc3nc2OC(C)C)cc1 (stereo unspecified)	-3	-4	-23	-1	6	0	.
O=C(Cc1ccc(Cl)cc1)Nc1ccc(SC(F)F)cc1	-2	6	0	1	-4	2	.
SMILES	Runt-CBFb FRET	Tb hexokinase	Runt-SMMHC FRET	p97 inhibitor	RanGTP-Impb inh	Hck-Nef inh	Hck Nef conf
CC1=C(OC(=O)C(C)(C)C)C(C)(C)C(c2ccccc2)OC1=O (stereo unspecified)	-3	30	1	-1	12	3	.
CC1(C)CC(=O)C=C(Nc2ccccc2C#N)C1	.	.	.	.	5	.	.
CC[N+]1(C)CCC(=C2c3ccccc3CC(=O)c3sccc32)CC1 (stereo unspecified)	-4	-1	-9	5	-1	1	.
CSc1nsc(/C=C/Nc2ccc(F)cc2F)c1C#N	10	-6	6	5	.	51*	i
COc1ccc(NS(=O)(=O)c2cccc(C(=O)N/N=C(\C)c3ccncc3)c2)cc1	0	31	30	4	-5	6	.
CCC(=O)Nc1cccc(C2=NOC3(C2)C[C@@H](C(N)=O)N(C(=O)CC(c2ccccc2)c2ccccc2)C3)c1 (stereo partly specified)	2	-4	-4	.	-3	27	.
COc1ccccc1CNC(=O)/C=C/c1ccc(Br)o1	12	-7	2	-1	-3	91*	+
CC(C)C[C@H](NC(=O)N1CC(=O)Nc2ccccc21)C(=O)N1CCC(C(=O)O)CC1	.	.	.	.	-1	.	.
NC(=O)C1CCN(C(=O)C2CC(=O)N(c3ccc(F)cc3)C2)CC1 (stereo unspecified)	.	.	.	.	0	.	.
Cc1ccc2occ(/C=N/NC(=O)[C@@H](N)Cc3ccccc3)c(=O)c2c1	0	-22	1	1	-3	80*	+
Cc1ccc(S(=O)(=O)c2cc3c(=O)n4ccccc4nc3n(C3CCCC3)c2=N)cc1	.	.	.	.	123*	.	.
OCCCNc1cc(-c2ccnc(Nc3cccc(Cl)c3)n2)ccn1	1	-24	3	.	-3	85*	+
CCCCC1=CC2=CC(=O)C(C)(OC(=O)CCc3ccccc3)C(=O)C2=CO1 (stereo unspecified)	3	-25	48	.	-18	67*	+
O=C(N/N=C/c1cccc([N+](=O)[O-])c1)c1cc(-c2ccc3c4c(cccc24)CC3)n[nH]1	-3	-5	-12	6	-1	10	.
OCCCNc1ncnc2oc(-c3ccccc3)c(-c3ccccc3)c12	.	.	.	.	-4	.	.
N#Cc1ccc(Cl)cc1NC(=O)CSc1nc2nc(-c3cccs3)cc(C(F)(F)F)c2c(=O)[nH]1	-2	-40	2	6	4	67*	i
O=C(CCc1ccc(O)cc1)N/N=C/c1coc2ccccc2c1=O	0	-23	3	6	2	67*	+

Bioassay records from PubChem BioAssay.
